ERAP1 HTS inh: human ERAP1 aminopeptidase inhibitors, primary screen, biochemical, single point, plate reader; Endoplasmic reticulum aminopeptidase 1 (Homo sapiens), Q9NZ08; recombinant ERAP1, Leu-AMC fluorescence, 60 min; inhibition, % at 10.7 µM; 340,000 compounds, 0.15% hits;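 active = mean replicate inhibition of at least 30%, or all replicates individually reaching that 30% level; inactive = mean below 30% and not every replicate reaching it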;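 note: 0% = neutral control wells and 100% = L-leucinethiol positive control wells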
Rtt109 Vps75: inhibitors of C. albicans Rtt109/Vps75 HAT, primary screen, biochemical, ThioGlo CoA-SH fluorescence, plate reader; AID 540336, 2011; 330,000 compounds, 0.16% hits; inhibition, % at 34.9 µM; Histone acetyltransferase RTT109 (Candida albicans (strain SC5314 / ATCC MYA-2876)), …; purified Rtt109/Vps75, 4 h;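 active = inhibition of at least 50% in every replicate; inconclusive = best replicate reaches 50% inhibition but some replicates fall short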
Target sequence (Q5AAJ8 whole entry, looked up): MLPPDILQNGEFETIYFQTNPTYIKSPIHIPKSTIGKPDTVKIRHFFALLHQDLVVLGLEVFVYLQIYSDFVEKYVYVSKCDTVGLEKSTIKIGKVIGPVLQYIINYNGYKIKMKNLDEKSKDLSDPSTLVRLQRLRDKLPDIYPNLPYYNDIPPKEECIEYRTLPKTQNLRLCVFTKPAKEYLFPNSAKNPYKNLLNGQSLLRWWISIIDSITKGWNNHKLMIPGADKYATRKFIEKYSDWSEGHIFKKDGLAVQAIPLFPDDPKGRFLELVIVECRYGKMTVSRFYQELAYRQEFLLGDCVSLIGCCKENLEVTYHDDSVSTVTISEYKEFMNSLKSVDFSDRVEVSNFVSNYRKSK
miR122 inh: miR-122 Renilla sensor signal increase in Huh7, primary screen, miR-122 inhibitor project, cell-based, single point, plate reader | Huh7 miR-122 Renilla luciferase sensor, 48 h; neutral wells = 0, positive control = 100 | activation (reporter increase), % at 12.5 µM | 340,000 compounds, 0.3% hits;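 active = mean replicate activation score at least 90 and every replicate individually at or above 90; inconclusive = only one of the two criteria met; inactive = neither criterion met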;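 note: higher luciferase means less miR-122 activity so hits act as miR-122 inhibitors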
S100A4 MyoIIA: inhibitors of S100A4-myosin IIA peptide binding, primary screen, biochemical, fluorescence polarization, TAMRA-MyoIIA peptide. inhibition, % at 10.7 µM. 360,000 compounds, 0.14% hits. AID 652163, 2013;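 active = mean inhibition of at least 70% across replicates, with every replicate also reaching that level; inconclusive = mean inhibition reaches 70% but some replicates fall short; inactive = mean inhibition below 70%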
Target sequence (P26447 whole entry, looked up): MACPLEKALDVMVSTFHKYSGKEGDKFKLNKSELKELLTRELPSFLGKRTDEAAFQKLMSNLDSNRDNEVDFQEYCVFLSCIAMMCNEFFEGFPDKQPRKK
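Test system – S100A4 monomer (human) · Compound – single-point compound testing · Schedule – 5 min incubation before reading · Probe or stimulus – TAMRA-labelled myosin IIA heavy-chain peptide probe, 5 nM · Benchmarks – neutral control DMSO, positive control TFP · Medium – Calcium-containing HEPES buffer, pH 7.2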
AF4-AF9 inh: inhibitors of AF4 peptide binding to AF9, primary screen, biochemical, AlphaScreen, biotin-AF4 peptide, FLAG-AF9, single point. inhibition, % at 10 µM. 350,000 compounds, 0.47% hits. AID 651704, 2012;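 active = every replicate reaching a set inhibition limit, whatever the replicate mean, cut at about 25% in these data; inconclusive = mean inhibition reaches that limit but some replicates miss it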;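 note: 0% = plate neutral control median and 100% = total signal loss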
An asterisk follows results filed as active; i = inactive; ? = inconclusive; . = not tested or not shown; [ ] = another dose, or the depositor's remark. Shown are actives, neighbours in structure and some others; about 0.86% of the full set was active somewhere.

SMILES | ERAP1 HTS inh | Rtt109 Vps75 | miR122 inh | S100A4 MyoIIA | AF4-AF9 inh
CC(C)Cc1nc2sc3c(=O)[nH]cnc3c2c2c1CCC2 | . | -11.5 | 125.8* | . | .
C=CCn1cc(C(=O)N2CCN(CC)CC2)c(=O)c2cc(S(=O)(=O)N(CC)CC)ccc21 | 5.1 | 2.3 | . | 1.1 | 44.9*
C[C@@H]1CN([C@@H](C)CO)C(=O)Cc2cc(NC(=O)Cc3cn(C)c4ccccc34)ccc2O[C@H]1CN(C)C(=O)Nc1cccc2ccccc12 | 1.9 | . | -0.8[16.7 µM] | 4.2 | 0.9
COc1ccc(CN(C)C[C@@H]2Oc3ccc(NS(=O)(=O)c4ccccc4)cc3CC(=O)N([C@H](C)CO)C[C@H]2C)cc1 | -6.0 | . | 7.0[16.7 µM] | 134.5* | 0.4
COc1ccc2c3c([nH]c2c1)[C@H](CO)N(C(=O)Nc1cccc(F)c1)CC31CCN(CC2CC2)CC1 | -3.6 | . | . | -3.3 | 11.8
COc1ccc(CN(C)C[C@@H]2Oc3ccc(NC(=O)Cc4ccccc4)cc3CC(=O)N([C@@H](C)CO)C[C@H]2C)cc1 | -2.8 | . | . | 83.6* | -1.5
O=C(COc1ccc(S(=O)(=O)NC2CCCCC2)cc1)NC1CCCC1 | -1.3 | 0.0 | 245.1* | -0.5 | -2.1
CC(C)C[C@@H]1CN=C(N)N1C[C@@H]1CCCN1C[C@H](C)N1C[C@@H](Cc2ccccc2)N(CCc2ccc(Cl)c(Cl)c2)C1=N | . | 75.2* | -2.0 | . | .
N=C(N)SCc1cn(-c2ccccc2)nc1-c1ccc(Br)cc1 | -12.6 | ? | . | 9.7 | 32.8*
CC(=O)Nc1c(-c2ccccc2)nc2ncccn12 | 7.0 | -15.7 | -2.1 | -9.6 | 48.1*
COc1ccc(NS(=O)(=O)c2c(C)cc(C)cc2C)cc1 | . | 12.5 | 43.1 | . | .
CO[C@H](CN(C)Cc1cc(F)ccc1F)[C@H](C)CN([C@@H](C)CO)S(=O)(=O)c1ccc(F)cc1 | -4.6 | . | . | -0.2 | -27.7
CC(C)(C)OC(=O)C[C@H]1C/C=C\C[C@H](CC(=O)N[C@H](CO)Cc2ccccc2)C(=O)N[C@H](Cc2ccccc2)COC1=O | -2.0 | -2.3 | . | 108.4* | -0.7
CCOC(=O)c1c(NC(=O)c2ccccc2N(C)S(=O)(=O)c2ccccc2)sc2c1CCCC2 | 10.1 | -4.7 | 162.3* | 5.3 | 1.2
Cc1ccccc1S(=O)(=O)N[C@H]1CC[C@H](CCNS(=O)(=O)c2cccc(F)c2)O[C@H]1CO | 0.0 | . | . | -6.8 | -1.1
C[C@H]1CCCCO[C@H](CN(C)Cc2ccc3c(c2)OCO3)[C@@H](C)CN([C@@H](C)CO)C(=O)c2cc(NC(=O)Nc3ccc4c(c3)OCO4)ccc2O1 | 1.0 | . | 7.1[16.7 µM] | -3.5 | 28.7*
Cc1cccn2c(=O)c3cc(C(=O)NCC4CCCO4)c(=N)n(CC4CCCO4)c3nc12 (stereo unspecified) | 82.2* | i | -1.6 | 0.5 | -3.1
CN(C)C(=O)c1ccc(-c2ccc3c(c2)[C@@H]2[C@@H](CCN2C(=O)c2ccc4c(c2)OCO4)[C@H](CO)N3)cc1 | . | . | -3.8[16.7 µM] | . | .
C[C@@H]1CN([C@@H](C)CO)C(=O)Cc2cc(N(C)C)ccc2O[C@@H]1CN(C)Cc1ccc(C(=O)Nc2ccccc2N)cc1 | -4.4 | . | 138.3*[16.7 µM] | -4.0 | -0.1
CO[C@@H]1CN(C)C(=O)c2cc(NC(=O)c3cc(C)on3)ccc2OC[C@H](C)N(CC2CC2)C[C@@H]1C | . | . | . | 10.8 | -2.1
C#CCOCCOCCOCCNc1nc(N2CCN(C(=O)[C@H](CCCCN)n3cc(C(N)[C@H](C)CC)nn3)CC2)nc(N2CCN(C(=O)[C@H](CCC(=O)O)n3cc(C(N)[C@H](C)CC)nn3)CC2)n1 (stereo partly specified) | . | -4.3 | -7.8 | . | .
COc1ccc(-c2nc3ccccn3c2NC2CCCCC2)cc1SC1CCCCC1 | -2.3 | 11.3 | 114.7* | -9.0 | 14.7
CCCNC(=O)Nc1ccc2c(c1)C(=O)N(C)C[C@H](OC)[C@@H](C)CN(Cc1ccc(-c3ccccn3)cc1)[C@H](C)CO2 | 0.0 | . | . | -3.8 | 2.9
CNS(=O)(=O)c1cccc(C(=O)OCC(=O)NCc2ccccc2)c1 | 3.0 | -0.3 | -2.2 | 0.7 | .
COc1ccc(S(=O)(=O)Nc2cc(Cl)ccc2OC)cc1 | . | 8.0 | 137.5* | . | .
SMILES | ERAP1 HTS inh | Rtt109 Vps75 | miR122 inh | S100A4 MyoIIA | AF4-AF9 inh
CC(C)(C)c1cc(N)n2nc(C(C)(C)C)cc2n1 | -0.8 | 52.7* | . | -3.6 | -4.8
CCC(=O)N1[C@H](CN(CC)C(C)=O)[C@@H](c2ccc(-c3cccnc3)cc2)[C@@H]1CO | 0.8 | . | -6.6[16.7 µM] | 6.4 | -3.0
COc1ccc(S(=O)(=O)N(C)C[C@@H]2Oc3c(NC(=O)c4ccncc4)cccc3C(=O)N([C@@H](C)CO)C[C@H]2C)cc1 | 0.6 | . | -1.4[16.7 µM] | -3.6 | -2.5
C[C@H]1CN([C@@H](C)CO)C(=O)c2ccccc2-c2ccccc2CO[C@H]1CN(C)S(=O)(=O)CC(F)(F)F | -2.2 | . | . | -5.2 | -4.2
COc1ccc2c3c(n(C)c2c1)[C@H](CO)N(C(=O)Nc1ccc(F)cc1)CC31CCN(Cc2cccnc2)CC1 | . | . | . | . | 18.8
O=C(c1ccccc1F)N1CC(=O)N2[C@@H](CO)[C@H](c3ccc(C#Cc4ccccc4)cc3)[C@@H]2C1 | 0.6 | . | . | 79.2* | -3.6
OC[C@@H]1[C@H](c2ccccc2)C2(CN(Cc3cccnc3)C2)N1Cc1ccncc1 | -0.5 | . | . | -7.4 | 3.6
Oc1ccc(/C=C/c2cc(O)cc(O)c2)cc1 | -1.1 | 9.5 | 4.4 | 0.2 | 2.3
COc1ccc(-c2nc(N3CCN(C)CC3)sc2-c2ccc(OC)cc2)cc1 | -1.1 | -3.8 | 1.2 | 2.2 | 33.6*
CCN(CC)c1ccc(/C=N/N2CCN(Cc3ccccc3Cl)CC2)cc1 | -1.0 | -3.1 | 1.8 | 14.5 | 26.1*
COc1ccc(CCNC(=O)CN2C(=O)NC3(CCCCC3C)C2=O)cc1 (stereo unspecified) | -0.2 | 51.1* | -6.9 | -18.5 | -6.2
CCCN(C)C[C@H]1Oc2ncc(C#Cc3ccccc3OC)cc2C(=O)N([C@H](C)CO)C[C@H]1C | 1.1 | . | -0.5[16.7 µM] | -2.0 | 4.2
CCCC#Cc1cnc2c(c1)C(=O)N([C@@H](C)CO)C[C@H](C)[C@@H](CN(C)Cc1ccncc1)O2 | -5.2 | . | 5.3[16.7 µM] | 6.4 | -11.7
CCOc1ccccc1CNC(=O)CCCc1cn(C)c2ccccc12 | -2.6 | -7.2 | 1.3 | -3.0 | 48.9*
CCN(C[C@H]1[C@H](c2ccccc2)[C@H](CO)N1C(C)=O)C(=O)c1ccccn1 | 0.2 | . | 35.7[16.7 µM] | 103.5* | 0.4
CCNC(=O)[C@H]1N[C@H]2c3ccc(-c4cccc(C(=O)N(C)C)c4)c(=O)n3C[C@H]2[C@@H]1CO | 1.5 | . | -0.8[16.7 µM] | 83.1* | -0.6
COCC1OC(OC(C)C(O)c2cnc3nc(N)[nH]c(=O)c3n2)C(O)C(OC)C1O (stereo unspecified) | 32.8* | . | 2.6 | -7.9 | 8.8
CNC[C@H]1Oc2cc(C#Cc3ccc(OC)cc3)ccc2S(=O)(=O)N([C@@H](C)CO)C[C@@H]1C | -1.4 | . | 0.1[16.7 µM] | 55.4 | 10.4
Cc1ccc(S(=O)(=O)NCCC(C)C)cc1[N+](=O)[O-] | -3.8 | 2.5 | 232.1* | 0.9 | -32.2
CCC(=O)N(C)C[C@H]1Oc2cc(-c3ccncc3)ccc2S(=O)(=O)N([C@H](C)CO)C[C@@H]1C | -0.1 | . | 4.5[16.7 µM] | 37.6 | -1.9
Cc1cc(S(=O)(=O)NCC2CC2)c(Cl)cc1Cl | 0.9 | 10.2 | 104.8* | -11.3 | -5.8
Cc1ccc(NC(=O)CN2C(=O)S/C(=C/c3ccc(-c4cc(C(=O)O)ccc4C)o3)C2=O)cc1C | . | -8.0 | 38.8 | . | .
CCCN1[C@H](CO)[C@H](c2ccc(C3=CCCCC3)cc2)[C@@H]1CNC(=O)COC | -0.8 | . | . | -1.1 | -0.9
CN1C(=O)c2cc(NC(=O)c3cccs3)ccc2OC[C@H]2O[C@@H](CC(=O)NCCN3CCCCC3)CC[C@H]21 | 0.2 | . | -16.7[16.7 µM] | 1.2 | 0.2
